Laboratory results as given in PMC5116011 (The Journal of antibiotics, 2016).
Values after ≈ are worked out from the molar mass of the structure shown. Read-outs that look alike come from different tables or passages of the source.

Assays:
E. faecalis ATCC33186 = assay: MIC, microbroth dilution in Mueller-Hinton broth; assay type: cell-based; conditions: Enterococcus faecalis, ATCC33186, read-out: MIC EF
How it was run: (§1)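 CLSI broth microdilution in cation-adjusted Mueller-Hinton broth. Inocula were grown from MH agar colonies in MH broth, with a final inoculum of 10^5 CFU/ml. Test compound final range was 200–0.2 µg/ml, incubated 37°C for 18–20 h. MIC was the lowest concentration preventing visible growth. Runs were at least duplicate, and the mean MIC was reported.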

S. pyogenes ATCC700294 = assay: MIC, microbroth dilution in Mueller-Hinton broth; assay type: cell-based; conditions: Streptococcus pyogenes, ATCC700294, read-out: MIC SPy
How it was run: as §1

S. pneumoniae R6 = assay: MIC, microbroth dilution in Mueller-Hinton broth; assay type: cell-based; conditions: Streptococcus pneumoniae, R6, read-out: MIC SP
How it was run: as §1

B. anthracis sterne = assay: microbe, parasite or virus in culture; assay type: cell-based; conditions: Bacillus anthracis, read-out: MIC BA
B. subtilis ATCC23857 = assay: MIC, microbroth dilution in Mueller-Hinton broth; assay type: cell-based; conditions: Bacillus subtilis, ATCC23857, read-out: MIC BS
How it was run: as §1

[1] = tested on: S. aureus -ATCC29213 (MSSA); assay: MIC, microbroth dilution in Mueller-Hinton broth; assay type: cell-based; conditions: Staphylococcus aureus, read-out: MIC MSSA
How it was run: as §1

S. aureus NRS 70 (MRSA) = assay: MIC, microbroth dilution in Mueller-Hinton broth; assay type: cell-based; conditions: Staphylococcus aureus, MRSA|NRS70, read-out: MIC MRSA
How it was run: as §1

E. coli BW25113 = assay: MIC, microbroth dilution in Mueller-Hinton broth; assay type: cell-based, Escherichia coli; conditions: for MIC EC MH+BP/CCCP / MIC EC +: E. coli BW25113; for MIC EC MH+BP/CCCP: MH broth with 30 µg/ml 2,2′-bipyridyl and 50 µg/ml CCCP; for MIC EC +: with clavulanic acid (6µg/ml); for MIC: Escherichia coli, BW25113, read-out: MIC EC, E. coli BW25113, Mueller-Hinton broth (Table 2)
[2] = tested on: E. coli BW25113 ΔtolC derivative JW5503-1; assay: MIC, microbroth dilution in Mueller-Hinton broth; assay type: cell-based, Escherichia coli; conditions: for MIC: Escherichia coli
P. vulgaris ATCC 33420 = assay: MIC, microbroth dilution in Mueller-Hinton broth; assay type: cell-based; conditions: Proteus vulgaris, ATCC33420, read-out: MIC PV
P. mirabilis ATCC 25933 = assay: MIC, microbroth dilution in Mueller-Hinton broth; assay type: cell-based; conditions: Proteus mirabilis, ATCC25933, read-out: MIC PM
P. aeruginosa PA01 = assay: MIC, microbroth dilution in Mueller-Hinton broth; assay type: cell-based, Pseudomonas aeruginosa; conditions: for MIC PA MH+BP/CCCP / MIC PA +: P. aeruginosa PA01; for MIC PA MH+BP/CCCP: MH broth with 30 µg/ml 2,2′-bipyridyl and 50 µg/ml CCCP; for MIC PA +: with clavulanic acid (6µg/ml); for MIC: Pseudomonas aeruginosa
[3] = tested on: E. coli BW25113 ΔampC derivative JW4111-2; assay type: cell-based, Escherichia coli; conditions: for MIC: Escherichia coli, BW25113, read-out: MIC ECΔampC −
[4] = E. coli BW25113 ΔtolC JW5503-1, MH broth containing 50 µg/ml CCCP
[5] = BW25113, read-out: MIC ECΔtolC MH
[6] = BW25113, read-out: MIC ECΔtolC MH+BP

SMILES | MIC (E. faecalis ATCC33186) [µg/mL] | MIC (S. pyogenes ATCC700294) [µg/mL] | MIC (S. pneumoniae R6) [µg/mL] | MIC (B. anthracis sterne) [µg/mL] | MIC (B. subtilis ATCC23857) [µg/mL] | MIC [1] [µg/mL] | MIC (S. aureus NRS 70 (MRSA)) [µg/mL] | MIC EC MH+BP/CCCP (E. coli BW25113) [µg/mL] | MIC EC + (E. coli BW25113) [µg/mL] | MIC (E. coli BW25113) [µg/mL] | MIC ([2]; BW25113, read-out: MIC ECΔtolC) [µg/mL] | MIC [2, 5] [µg/mL] | MIC [2, 6] [µg/mL] | MIC (P. vulgaris ATCC 33420) [µg/mL] | MIC (P. mirabilis ATCC 25933) [µg/mL] | MIC PA MH+BP/CCCP (P. aeruginosa PA01) [µg/mL] | MIC (P. aeruginosa PA01; PA01, read-out: MIC PA) [µg/mL] | MIC (P. aeruginosa PA01; PA01, read-out: MIC PA MH) [µg/mL] | MIC (P. aeruginosa PA01; PA01, read-out: MIC PA MH+BP) [µg/mL] | MIC (P. aeruginosa PA01; PA01, read-out: MIC PA MH+CCCP) [µg/mL] | also measured
CC(C)CC1NC(=O)C(C(=O)NC(C(=O)NC2C(=O)N3C2SC(C)(C)C3C(=O)O)c2ccccc2)=C1O (centres unmarked) [Compound 1903] | 25 (≈ 47.1 µM) | 0.39 (≈ 0.735 µM) | 0.39 (≈ 0.735 µM) | 3.13 (≈ 5.9 µM) | 1.56 (≈ 2.94 µM) | 0.78 (≈ 1.47 µM) | 25 (≈ 47.1 µM) | 12.5 (≈ 23.6 µM) | 12.5 | 50 (≈ 94.2 µM) | 6.25 (≈ 11.8 µM) | 6.2 (≈ 11.7 µM) | 1.56 (≈ 2.94 µM) | 25 (≈ 47.1 µM) | 12.5 (≈ 23.6 µM) | 1.56 (≈ 2.94 µM) | 12.5 (≈ 23.6 µM) | 12.5 (≈ 23.6 µM) | 12.5 (≈ 23.6 µM) | 3.13 (≈ 5.9 µM) | MIC ECΔtolC MH+CCCP [2, 4]: 1.56 µg/mL (≈ 2.94 µM); MIC PA + (P. aeruginosa PA01): 6.25 µg/mL; MIC (P. aeruginosa PA01; PA01, read-out: MIC PA −): 12.5 µg/mL (≈ 23.6 µM); MIC [3]: 6.25 µg/mL (≈ 11.8 µM); MIC ECΔampC + [3]: 1.56 µg/mL
CC(C)(C)Oc1ccc(CC2NC(=O)C(C(=O)NC(C(=O)NC3C(=O)N4C3SC(C)(C)C4C(=O)O)c3ccccc3)=C2O)cc1 (centres unmarked) [Compound 1905] | 50 (≈ 78.5 µM) | 0.78 (≈ 1.23 µM) | < 0.2 | 3.13 (≈ 4.92 µM) | 3.13 (≈ 4.92 µM) | 0.78 (≈ 1.23 µM) | 50 (≈ 78.5 µM) | 6.25 (≈ 9.82 µM) | 12.5 | 25 (≈ 39.3 µM) | 6.25 (≈ 9.82 µM) | 6.25 (≈ 9.82 µM) | 1.56 (≈ 2.45 µM) | 50 (≈ 78.5 µM) | 25 (≈ 39.3 µM) | 0.78 (≈ 1.23 µM) | 25 (≈ 39.3 µM) | 25 (≈ 39.3 µM) | 6.25 (≈ 9.82 µM) | 3.13 (≈ 4.92 µM) | MIC ECΔtolC MH+BP/CCCP ([2]; {}): 0.78 µg/mL (≈ 1.23 µM); MIC ECΔtolC MH+CCCP ([2]; {}): 1.56 µg/mL (≈ 2.45 µM); MIC PA + (P. aeruginosa PA01): 12.5 µg/mL; MIC (P. aeruginosa PA01; PA01, read-out: MIC PA −): 25 µg/mL (≈ 39.3 µM); MIC ECΔampC + [3]: 12.5 µg/mL
CC(C)(C)OCC1NC(=O)C(C(=O)NC(C(=O)NC2C(=O)N3C2SC(C)(C)C3C(=O)O)c2ccccc2)=C1O (centres unmarked) [Compound 1940] | 25 (≈ 44.6 µM) | 0.78 (≈ 1.39 µM) | 0.78 (≈ 1.39 µM) | 3.13 (≈ 5.58 µM) | 3.13 (≈ 5.58 µM) | 1.56 (≈ 2.78 µM) | 25 (≈ 44.6 µM) | 12.5 (≈ 22.3 µM) | 12.5 | 50 (≈ 89.2 µM) | 12.5 (≈ 22.3 µM) | 12.5 (≈ 22.3 µM) | 3.13 (≈ 5.58 µM) | 50 (≈ 89.2 µM) | 6.25 (≈ 11.1 µM) | 6.25 (≈ 11.1 µM) | 25 (≈ 44.6 µM) | 25 (≈ 44.6 µM) | 12.5 (≈ 22.3 µM) | 12.5 (≈ 22.3 µM) | MIC ECΔtolC MH+BP/CCCP ([2]; {}): 1.56 µg/mL (≈ 2.78 µM); MIC ECΔtolC MH+CCCP ([2]; {}): 6.25 µg/mL (≈ 11.1 µM); MIC PA + (P. aeruginosa PA01): 12.5 µg/mL; MIC (P. aeruginosa PA01; PA01, read-out: MIC PA −): 25 µg/mL (≈ 44.6 µM); MIC [3]: 12.5 µg/mL (≈ 22.3 µM); MIC ECΔampC + [3]: 6.25 µg/mL
CN1CC(O)=C(C(=O)NC(C(=O)NC2C(=O)N3C2SC(C)(C)C3C(=O)O)c2ccccc2)C1=O (centres unmarked) [Compound 2742] | 25 (≈ 51.2 µM) | 1.56 (≈ 3.19 µM) | 1.56 (≈ 3.19 µM) | 6.25 (≈ 12.8 µM) | 3.13 (≈ 6.41 µM) | 1.56 (≈ 3.19 µM) | 100 (≈ 205 µM) | 12.5 (≈ 25.6 µM) | 25 | 100 (≈ 205 µM) | 12.5 (≈ 25.6 µM) | 12.5 (≈ 25.6 µM) | 6.25 (≈ 12.8 µM) | 100 (≈ 205 µM) | 6.25 (≈ 12.8 µM) | 6.25 (≈ 12.8 µM) | 25 (≈ 51.2 µM) | 25 (≈ 51.2 µM) | 12.5 (≈ 25.6 µM) | 12.5 (≈ 25.6 µM) | MIC ECΔtolC MH+BP/CCCP ([2]; {}): 1.56 µg/mL (≈ 3.19 µM); MIC ECΔtolC MH+CCCP ([2]; {}): 6.25 µg/mL (≈ 12.8 µM); MIC PA + (P. aeruginosa PA01): 12.5 µg/mL; MIC (P. aeruginosa PA01; PA01, read-out: MIC PA −): 25 µg/mL (≈ 51.2 µM); MIC [3]: 25 µg/mL (≈ 51.2 µM); MIC ECΔampC + [3]: 12.5 µg/mL
CC1(C)SC2C(NC(=O)C(NC(=O)C3=C(O)CNC3=O)c3ccccc3)C(=O)N2C1C(=O)O (centres unmarked) [Compound 2743] | 12.5 (≈ 26.3 µM) | < 0.2 | < 0.2 | 0.78 (≈ 1.64 µM) | 0.78 (≈ 1.64 µM) | 0.78 (≈ 1.64 µM) | 25 (≈ 52.7 µM) | 12.5 (≈ 26.3 µM) | 12.5 | 200 (≈ 422 µM) | 12.5 (≈ 26.3 µM) | 12.5 (≈ 26.3 µM) | 6.25 (≈ 13.2 µM) | 100 (≈ 211 µM) | 3.13 (≈ 6.6 µM) | 3.13 (≈ 6.6 µM) | 25 (≈ 52.7 µM) | 25 (≈ 52.7 µM) | 12.5 (≈ 26.3 µM) | 6.25 (≈ 13.2 µM) | MIC ECΔtolC MH+BP/CCCP ([2]; {}): 1.56 µg/mL (≈ 3.29 µM); MIC ECΔtolC MH+CCCP ([2]; {}): 3.13 µg/mL (≈ 6.6 µM); MIC PA + (P. aeruginosa PA01): 12.5 µg/mL; MIC (P. aeruginosa PA01; PA01, read-out: MIC PA −): 25 µg/mL (≈ 52.7 µM); MIC [3]: 12.5 µg/mL (≈ 26.3 µM); MIC ECΔampC + [3]: 6.25 µg/mL
CC(C)C1NC(=O)C(C(=O)NC(C(=O)NC2C(=O)N3C2SC(C)(C)C3C(=O)O)c2ccccc2)=C1O (centres unmarked) [Compound 2744] | 12.5 (≈ 24.2 µM) | 0.78 (≈ 1.51 µM) | 0.39 (≈ 0.755 µM) | 6.25 (≈ 12.1 µM) | 3.13 (≈ 6.06 µM) | 1.56 (≈ 3.02 µM) | 25 (≈ 48.4 µM) | 25 (≈ 48.4 µM) | 25 | 100 (≈ 194 µM) | 3.13 (≈ 6.06 µM) | 3.13 (≈ 6.06 µM) | 3.13 (≈ 6.06 µM) | 12.5 (≈ 24.2 µM) | 12.5 (≈ 24.2 µM) | 25 (≈ 48.4 µM) | 25 (≈ 48.4 µM) | 25 (≈ 48.4 µM) | 50 (≈ 96.8 µM) | 12.5 (≈ 24.2 µM) | MIC ECΔtolC MH+BP/CCCP ([2]; {}): 0.78 µg/mL (≈ 1.51 µM); MIC ECΔtolC MH+CCCP ([2]; {}): 1.56 µg/mL (≈ 3.02 µM); MIC PA + (P. aeruginosa PA01): 25 µg/mL; MIC (P. aeruginosa PA01; PA01, read-out: MIC PA −): 25 µg/mL (≈ 48.4 µM); MIC ECΔampC + [3]: 12.5 µg/mL
CC1(C)S[C@@H]2[C@H](NC(=O)C(C(=O)O)c3ccccc3)C(=O)N2[C@H]1C(=O)O (some centres unmarked) [carbenicillin, reference compound] | 3.13 (≈ 8.27 µM) | < 0.2 | < 0.2 | < 0.2 | < 0.2 | < 0.2 | 6.25 (≈ 16.5 µM) | 0.78 (≈ 2.06 µM) |  | 100 (≈ 264 µM) | 0.09 (≈ 0.238 µM) | 1.56 (≈ 4.12 µM) | 0.56 (≈ 1.48 µM) | 100 (≈ 264 µM) | 1.56 (≈ 4.12 µM) | 1.56 (≈ 4.12 µM) | 100 (≈ 264 µM) | 200 (≈ 529 µM) | 50 (≈ 132 µM) | 25 (≈ 66.1 µM) | MIC ECΔtolC MH+CCCP [2, 4]: 0.78 µg/mL (≈ 2.06 µM)
